Compounds with a hit are over-represented: about 1.5% of the library has one in this group of screens.
APJ agonist: agonists of human APJ apelin receptor; P35414; CHO-K1 APJ PathHunter beta-arrestin, luminescence; 0% DMSO wells, 100% apelin; activation, % at 20 µM; 0.11% of 330,000 active;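 active = activation more than six SD over the plate average, tested at 20 µM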;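 also: 0% = DMSO alone and 100% = apelin-13 at 10 nM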
Target sequence (P35414 whole entry, looked up): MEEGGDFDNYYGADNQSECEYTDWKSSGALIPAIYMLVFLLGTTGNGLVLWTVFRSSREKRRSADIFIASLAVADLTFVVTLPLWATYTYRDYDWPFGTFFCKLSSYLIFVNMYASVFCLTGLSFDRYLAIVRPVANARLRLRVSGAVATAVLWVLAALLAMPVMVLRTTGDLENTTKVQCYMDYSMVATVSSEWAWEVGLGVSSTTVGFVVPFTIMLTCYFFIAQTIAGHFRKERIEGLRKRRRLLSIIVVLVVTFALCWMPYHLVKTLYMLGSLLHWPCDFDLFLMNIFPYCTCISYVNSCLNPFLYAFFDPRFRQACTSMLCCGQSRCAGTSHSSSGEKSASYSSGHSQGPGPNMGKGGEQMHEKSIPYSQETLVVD
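Assay system: CHO-K1 cells stably expressing ProLink-tagged human APJ and arrestin–beta-gal acceptor. Compound dosing: 20 µM single point, 1% DMSO. Times: 16-18 h seeding, 90 min dark compound exposure, 60 min detection. Detection: beta-gal luminescence. Evaluation: APJ–arrestin association signal. Controls: negative DMSO alone, positive Apelin-13 at 10 nM.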
EBI2 antag: blocks human EBI2 receptor beta-arrestin signaling. EBI2 beta-arrestin recruitment, luminescence, 7a,25-OHC stimulated. P32249. inhibition, % at 5 µM. 0.81% of 360,000 active. AID 651636; in the data active = inhibition above about 38%;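 also: enzyme fragment complementation signal reports receptor beta-arrestin coupling in cells; 0% = agonist plus DMSO wells and 100% = wells without agonist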
CXCR6 block: blocks human CXCR6 beta-arrestin recruitment. O00574. CHO-K1 PathHunter CXCR6 beta-arrestin, luminescence. inhibition, % at 20 µM. 0.36% of 360,000 active; in the data active = inhibition above about 34%, passing the limit was not always enough;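 also: antagonist mode with CXCL16 agonist at 10 nM final; 0% = 10 nM CXCL16 with DMSO and 100% = unstimulated wells without agonist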
Target sequence (O00574 whole entry, looked up): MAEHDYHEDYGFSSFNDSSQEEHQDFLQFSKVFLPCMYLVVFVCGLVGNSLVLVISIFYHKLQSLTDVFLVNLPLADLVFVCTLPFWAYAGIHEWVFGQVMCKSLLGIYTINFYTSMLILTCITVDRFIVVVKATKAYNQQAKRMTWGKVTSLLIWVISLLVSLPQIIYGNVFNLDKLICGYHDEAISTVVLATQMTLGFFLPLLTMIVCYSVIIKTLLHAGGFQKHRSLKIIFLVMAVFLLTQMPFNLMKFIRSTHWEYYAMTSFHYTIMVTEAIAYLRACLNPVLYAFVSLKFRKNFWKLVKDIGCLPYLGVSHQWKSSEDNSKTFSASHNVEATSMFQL
CCR6 antag: antagonists of human CCR6 receptor; inhibition, % at 20 µM; CHO-K1 CCR6 PathHunter beta-arrestin, luminescence, CCL20-stimulated; AID 493098; 0.49% of 340,000 active;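 active = compounds whose inhibition of the agonist-driven luminescence signal at 20 µM reaches about 50%, limit read from the data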;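 also: cells stimulated with CCL20 at 14 nM final; plate controls were DMSO with CCL20 for no effect and DMSO without agonist for full effect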
APJ antag: blocks the human apelin receptor APJ; P35414; inhibition, % at 20 µM; CHO-K1 APJ beta-arrestin complementation, luminescence; 0.32% of 330,000 active;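 active = inhibition above about 40% at 20 µM, limit read from the data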;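 also: cells challenged with 10 nM apelin-13 agonist together with compound; plate controls were apelin-13 plus DMSO wells for no effect and DMSO wells lacking apelin-13 for full effect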
EBI2 antag conf: EBI2 (human) antagonism, single concentration confirmation | shares compounds with EBI2 antag | EBI2 beta-arrestin luminescence, 7a,25-OHC antagonism | inhibition, % at 5 µM | 29% of 2,400 active;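 active = inhibition of at least 50%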
EBI2 ag: activates EBI2, counter-screen for EBI2 antagonists; activation, % at 5 µM; 2,400 tested, under 10 active; shares compounds with EBI2 antag; EBI2-expressing cells, agonist mode, luminescence, 60 min; 0% vehicle, 100% 7α,25-dihydroxycholesterol control;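 active = activation of at least 50%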
bGal cs: inhibits E. coli beta-galactosidase, counter-screen for EBI2 antagonists | shares compounds with EBI2 antag | inhibition, % at 5 µM | 1% of 2,400 active | purified beta-galactosidase, luminescent Galacton Star, 15 min;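 active = replicate-average signal at least 3 plate SD below neutral wells, shown as high inhibition, flagging enzyme-inhibiting false positives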;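 also: 0% = DMSO wells with enzyme and 100% = wells lacking enzyme; higher means stronger loss of beta-gal luminescence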
* = called active by the depositor; . = no result given.

SMILES | APJ agonist | EBI2 antag | CXCR6 block | CCR6 antag | APJ antag | EBI2 antag conf | EBI2 ag | bGal cs
O=C(CSc1nc(=O)n(CCN2CCOCC2)c2c1CCCC2)Nc1cccc([N+](=O)[O-])c1 | -5 | 0 | 8 | -11 | 1 | . | . | .
CC1(C)Cc2c(C#N)c(SCCC#N)nc(N3CCOCC3)c2CS1 | 0 | 69* | -8 | 13 | -6 | 39 | 0 | 2
CNC(=O)C1CC(=O)N(CCc2ccc(OC)c(OC)c2)C(=Nc2ccc(F)cc2)S1 (stereo unspecified) | -2 | -3 | 7 | 1 | -31 | . | . | .
COC(=O)CCCC1=CC2=CC(=O)C(C)(OC(=O)c3ccc(Cl)nc3)C(=O)C2=CO1 (stereo unspecified) | 1 | . | . | . | -12 | . | . | .
O=C(NCc1ccc(Cl)cc1)N1CCN(S(=O)(=O)c2ccccc2)CC1 | -1 | 45* | -5 | 14 | 7 | 25 | 0 | 9
Cc1ccc(Nc2nc(-c3cccnc3)cs2)cc1C | 1 | 49* | -4 | 8 | -29 | 56* | 2 | 2
CCCc1cc(C(=O)N2CCCN(C)CC2)cs1 | -9 | 1 | 1 | -11 | 4 | . | . | .
CCOc1cc(C=NN=C2c3ccccc3-c3ccccc32)ccc1O | . | 21 | 27 | 31 | . | . | . | .
O=C(c1cc2cc(Cl)ccc2[nH]1)N1CCN(c2ccccc2F)CC1 | -1 | 85* | 1 | -11 | -9 | 73* | 1 | 7
CC(=O)c1nn(-c2ccc(Cl)cc2)cc1C(=O)c1ccc(C)cc1 | 0 | 88* | 9 | 2 | 14 | 51* | 1 | 9
N#CCCn1cc(/C=C(\C#N)c2nc3ccccc3s2)c(-c2ccc(F)cc2)n1 | -5 | 46* | 20 | 16 | 0 | 34 | -1 | -19
Cc1ccc(OCC(=O)NNC(=O)CSc2ncnc3sc(C)c(C)c23)cc1 | -3 | 66* | 0 | 6 | -18 | 29 | 0 | 9
COC(=O)[C@]12CCCCC=C1N(CCc1ccc(OC)c(OC)c1)C(=O)[C@H](CC(=O)NCc1ccc(C)o1)C2 | . | -2 | . | . | . | . | . | .
O=C(NC1CCCCCC1)c1ccc(=O)n(Cc2ccccc2)n1 | 0 | 46* | 13 | 19 | 11 | 35 | 0 | 7
Cc1ccc(-c2nnc(SCC(=O)NNC(=O)COc3ccccc3C)n2C)cc1 | -4 | 53* | 0 | 1 | 6 | 9 | -1 | -4
O=C(COc1ccccc1)Nc1ccccc1N1CCCCC1 | -6 | 45* | 2 | 20 | -4 | 24 | -2 | -9
CCOC(=O)N1CCC(N2Cc3cccc(C(=O)Nc4ccccc4OC)c3C2=O)CC1 | -2 | 11 | 4 | 12 | 6 | . | . | .
O=C(c1ccco1)N1CCN(CC(O)COc2ccc(Br)cc2)CC1 (stereo unspecified) | -3 | 51* | 0 | 2 | 9 | 3 | -2 | -6
COc1ccc(CCNC(=O)CCNC(=O)c2ccc([N+](=O)[O-])cc2)cc1 | -2 | 4 | -11 | -10 | -10 | . | . | .
CCC(=O)NC(=S)Nc1ccc(N2CCN(C(=O)c3ccc(Cl)cc3)CC2)cc1 | -2 | 43* | -3 | 8 | 1 | 11 | 0 | -11
O=C(O)CCN1C(=O)c2ccc(NC(=O)CCc3ccccc3)cc2C1=O | 0 | -9 | -3 | 0 | 13 | . | . | .
O=C(Nc1cccnc1)/C(N=Nc1c(Cl)cccc1Cl)=C(\O)c1ccccc1 | -3 | 51* | 9 | 9 | 15 | 35 | 4 | 4
O=C1C=C(c2ccc(-c3ccccc3)c(F)c2)C[C@@H](c2ccc(F)cc2)C1 | 1 | 22 | -4 | 11 | -4 | . | . | .
Cc1ccc(CN2CC(C(=O)Nc3ccc(S(=O)(=O)N4CCCCC4)cc3)CC2=O)cc1 (stereo unspecified) | -1 | 50* | -10 | 18 | -7 | 28 | -1 | -12
COc1ccc(CCNC(=O)Cc2ccc(NS(=O)(=O)c3ccc(F)cc3)cc2)cc1OC | 1 | -5 | 3 | -2 | 7 | . | . | .
SMILES | APJ agonist | EBI2 antag | CXCR6 block | CCR6 antag | APJ antag | EBI2 antag conf | EBI2 ag | bGal cs
O=C(COc1ccc(Cl)cc1Br)N1CCN(S(=O)(=O)c2ccccc2)CC1 | -1 | 29 | -6 | 18 | 2 | . | . | .
O=C(/C=C1\OCc2cc(OCc3ccccc3)ccc21)OCc1ccccc1 | . | 46* | . | . | . | 32 | -1 | -15
CCOc1ccc(NS(=O)(=O)c2ccc(C(=O)N3CCC3)cc2)cc1 | 0 | -7 | -9 | 3 | -20 | . | . | .
Cc1oc(-c2ccc(Cl)cc2)cc1C(=O)NC1CCN(Cc2ccccc2)CC1 | -3 | 41* | -2 | 2 | 12 | 18 | -1 | -13
CC(OC(=O)[C@@H]1CCCN1C(=O)c1cccs1)C(=O)Nc1cccc([N+](=O)[O-])c1 (stereo partly specified) | 3 | 5 | -4 | 18 | 18 | . | . | .
CCN(CC)S(=O)(=O)c1ccc2oc(C(=O)NC3CCCc4ccccc43)c(C)c2c1 (stereo unspecified) | -5 | 43* | 8 | 18 | 5 | 10 | -2 | -12
COc1ccc(CC(=O)Nc2cc(S(=O)(=O)N3CCOCC3)ccc2N2CCCC2)c(OC)c1 | . | -19 | 2 | 0 | . | . | . | .
Nc1ccn(C2CSC(CO)O2)c(=O)n1 (stereo unspecified) | . | 1 | 0 | . | . | . | . | .
OC[C@@H]1CN(Cc2ccc(-c3ccccc3)cc2)C[C@H](n2cnc3c(NC4CCC4)ncnc32)O1 | . | 16 | -6 | . | . | . | . | .
CCc1nc2c(OCc3ccc(Cl)cc3Cl)cccn2c1N(C=O)Cc1ccc(OC)cc1 | . | 30 | 15 | . | . | . | . | .
COC(=O)Cn1c(N)[n+](Cc2ccccc2)c2ccccc21 | -5 | -10 | 6 | 10 | 8 | . | . | .
COc1ccc([C@H]2CC(=O)C=C(c3ccc4ccn(C)c4c3)C2)cc1 | -2 | 73* | 3 | 22 | 11 | 44 | 1 | 4
COC(=O)c1cc(=O)n(Cc2ccco2)c(=Nc2ccc(F)cc2)s1 | -8 | 16 | 12 | 26 | 23 | . | . | .
Cc1ccc(S(=O)(=O)N[C@H](C(=O)OCC(=O)N2N=C(c3ccc(Cl)cc3)CC2c2ccco2)C(C)C)cc1 (stereo partly specified) | -4 | 44* | 6 | -12 | 2 | 53* | -1 | -16
CCOc1ccc(N=CNc2ccc(OCC)cc2)cc1 | 0 | 56* | -14 | 23 | 3 | 48 | 0 | 4
COc1ccccc1N(C(=O)c1ccncc1)c1nc(-c2ccc([N+](=O)[O-])cc2)cs1 | 6 | 55* | -9 | 7 | -3 | 74* | 1 | 1
COc1ccccc1N1CCN(C(=O)c2oc3ccc(Br)cc3c2C)CC1 | -2 | 75* | -7 | -4 | -2 | 45 | 2 | 0

High-throughput results as filed in PubChem.
